Here are results for 167 variants from the RNAGym collection of RNA variant scans (doi:10.1126/science.aae0568).

Fewer inactive variants are shown than the library holds.

B1: tRNA (parent)
chain: GUUCCGUUGGCGUAAUGGUAACGCGUCUCCCUCCUAAGGAGAAGACUGCGGGUUCGAGUCCCGUACGGAACG

This data set covers variants of B1. In words: yeast fitness relative to wild type (ratio to wild type); higher = fitter; tRNA-Arg(CCU), competitive growth, 37 C, YPD. In a few lines:
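Genotype frequency changes were the basis for Darwinian fitness relative to wild type. The frequencies came from 100-nucleotide paired-end sequencing of gene amplicons from the start population and each end population of pooled yeast strains with tRNA-Arg(CCU) gene variants at the native locus. Competition ran in YPD at 37°C for 24 hours in six replicates, genotypes needed ≥ 100 starting reads, and estimates < 0.5 were set to 0.5.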
On to A20C A21G G56C C66U, for which the yeast fitness is at most 0.5.

As for U19C C49U, the yeast fitness stood at 0.999.

Consider U19C C49A, for which the yeast fitness was determined as 0.606.

Take A20C C22G C29A C30G: the yeast fitness came out at 0.616.

For the variant U19C G25C G51C C60U, the yeast fitness was at most 0.5.

For U19C C24G G39C, the yeast fitness was at most 0.5.

On to U19C C27A C31G U32C G39C, for which the yeast fitness was at most 0.5.

Turning to U19C C30G A40C G51A C61A, the yeast fitness worked out at 0.696.

Consider U19G C30A A43U, for which the yeast fitness is 0.601.

With A20C A65G, the yeast fitness was found to be 0.936.

As to A20C A65U, the yeast fitness was 0.722.

For the variant U19C C34U G52A U59A, the yeast fitness is 0.669.

On to U19C U28C G67C, for which the yeast fitness was 0.638.

As for U19C C24G A36G A37U U47A, the yeast fitness was at most 0.5.

For U19G A20U C27G C66U, the yeast fitness was at most 0.5.

Turning to U19C C31A A37G G50U C62G, the yeast fitness was at most 0.5.

U19C C34G G68A: the yeast fitness was at most 0.5.

Take U19G G58C: the yeast fitness is 1.03.

Take U19G U32A: the yeast fitness came to 0.735.

In the case of U19G U32C, the yeast fitness was 1.04.

Consider U19C C22G C24A G39C A45U, for which the yeast fitness turned out to be 0.572.

Regarding U19C C22G C24A G39C A45C, the yeast fitness came out at 0.916.

U19G A65G A70C: the yeast fitness is 0.733.

As to U19C C62U, the yeast fitness was found to be 0.925.

Regarding U19G C49G, the yeast fitness stood at 0.69.

A20C A43C A57C: the yeast fitness was at most 0.5.

With U19C C24G U35C A37U U47A, the yeast fitness was at most 0.5.

As for U19C C22U C61A A70G, the yeast fitness is at most 0.5.

As for U19G C49U U54C C62A, the yeast fitness was at most 0.5.

Take U19C G41A: the yeast fitness stood at 0.899.

In the case of U19G G41U, the yeast fitness came to 0.691.

As for U19G G41C, the yeast fitness worked out at 0.622.

Turning to U19C C22G G63C G68U, the yeast fitness is at most 0.5.

In the case of U19C G56C, the yeast fitness stood at 0.67.

For A20C A40U C60G A65C, the yeast fitness was at most 0.5.

Turning to U19G C22U C31U A40U A65C G68A, the yeast fitness is at most 0.5.

Consider U19G C22G C34U, for which the yeast fitness amounted to 0.559.

As for U19G A45C A70U, the yeast fitness came to 0.557.

For A20C A21U C27G U35G, the yeast fitness came out at 0.521.

As to U19G G44A G48A G50C, the yeast fitness was at most 0.5.

Turning to U19G U26C C29G A57U A69U A70C, the yeast fitness was at most 0.5.

For A20C A21G G58C, the yeast fitness was 0.698.

In the case of A20C A43U G48C, the yeast fitness is 0.615.

Consider A20C A21G C24U U26C, for which the yeast fitness is at most 0.5.

Turning to U19C G39A, the yeast fitness came to 0.952.

As to U19C C55G, the yeast fitness turned out to be 0.676.

With U19C C55U, the yeast fitness turned out to be 0.807.

For the variant U19C G25C G58A, the yeast fitness stood at 0.625.

Regarding A20C A36U A45C C49G, the yeast fitness is at most 0.5.

Regarding A20C A21G C46U C60G, the yeast fitness was at most 0.5.

U19G C27U A37G U47C: the yeast fitness is at most 0.5.

Regarding U19C C55U C61G, the yeast fitness came to 0.596.

With U19C U26A C46U, the yeast fitness worked out at 0.901.

On to U19C G41C A65G, for which the yeast fitness amounted to 0.663.

Consider A20C A37C G63A, for which the yeast fitness is at most 0.5.

As to U19G C34U G68C, the yeast fitness came to 0.591.

Turning to U19C G25C C29A G52A, the yeast fitness is at most 0.5.

With U19C C27A C30G U54A G56A, the yeast fitness turned out to be 0.671.

For U19C G38C G58C U64A, the yeast fitness was at most 0.5.

As to U19C G67A, the yeast fitness came out at 1.

With U19C G67C, the yeast fitness worked out at 0.931.

Consider U19C G67U, for which the yeast fitness is 1.07.

With A20C A21C, the yeast fitness was 0.608.

U19G G44A: the yeast fitness worked out at 0.953.

With U19G A42U C46U, the yeast fitness was found to be 0.569.

Regarding U19C C33A, the yeast fitness came to 0.636.

Turning to U19C C22U C55U C61G, the yeast fitness is at most 0.5.

For the variant A20C A37G, the yeast fitness is 0.704.

As for A20C A37U, the yeast fitness came out at 0.817.

Take U19C C55U U59C C61G: the yeast fitness is at most 0.5.

Take U19G A40G C49A: the yeast fitness is at most 0.5.

Turning to A20C A21G U64G, the yeast fitness stood at 0.558.

With U19G C49U A69C, the yeast fitness is at most 0.5.

U19C G25A G48C C62A: the yeast fitness is at most 0.5.

In the case of U19C C24G, the yeast fitness came out at 0.621.

Turning to U19C C24A, the yeast fitness is 0.601.

U19C C31A C66U: the yeast fitness amounted to 0.555.

For the variant U19C C60A G68C, the yeast fitness was at most 0.5.

For the variant U19C G48C A69C, the yeast fitness was 1.03.

In the case of U19G A21U C46U, the yeast fitness came out at 0.809.

Regarding U19G U53A, the yeast fitness came to 0.506.

On to U19G C49U C62A A69G, for which the yeast fitness is at most 0.5.

With U19G U32G U53G, the yeast fitness is at most 0.5.

Take U19C C22U G67A: the yeast fitness came to 0.772.

A20C A65C C66U: the yeast fitness came to 0.619.

As for U19G U35C A43U A65G G68A, the yeast fitness was at most 0.5.

Turning to U19G C22U C30U C31U A40U G67A, the yeast fitness was at most 0.5.

For U19G, the yeast fitness came to 0.975.

Take U19C C24U C49A U54C C60G: the yeast fitness is at most 0.5.

In the case of U19C C31U G56A, the yeast fitness was 0.954.

As to U19C C24U C66U, the yeast fitness came to 0.712.

For the variant U19C C49A C62A, the yeast fitness is at most 0.5.

Take U19G U59C A69C: the yeast fitness is 0.658.

For U19G C22G A36C A57G C60A C66G, the yeast fitness is at most 0.5.

For U19C G38C G44C C46A G68C, the yeast fitness is at most 0.5.

Turning to U19C U53C G56A, the yeast fitness worked out at 0.622.

In the case of U19C U32C U64A, the yeast fitness was 0.501.

In the case of A20C A37C C49G, the yeast fitness was at most 0.5.

Regarding A20C A21G G23A C66A, the yeast fitness is at most 0.5.

For the variant A20C A37U U59G C66A, the yeast fitness came to 0.656.

For the variant U19G C29U A40C C60G C62A A65G, the yeast fitness was 0.525.

U19C U26A: the yeast fitness turned out to be 0.945.

U19C C24U U32C A37C A45G A57C: the yeast fitness was found to be 0.638.

With U19C C27G, the yeast fitness was 0.579.

For the variant U19C C27U, the yeast fitness came to 1.08.

For A20C A21G A70C, the yeast fitness amounted to 0.803.

Regarding U19G A43C C49U U53C C55G, the yeast fitness is at most 0.5.

In the case of A20C A36G U47C, the yeast fitness was 0.658.

Take A20C A21G C66U: the yeast fitness stood at 0.737.

With A20C A45G, the yeast fitness amounted to 0.853.

Take A20C A45U: the yeast fitness was 0.8.

As to U19C G51A, the yeast fitness was found to be 0.681.

For A20C A21C G39A U53A, the yeast fitness is at most 0.5.

U19G U47G G58C: the yeast fitness was at most 0.5.

Consider A20C A37G C49G U53A C60U, for which the yeast fitness stood at 0.527.

Consider U19G C49U C60A, for which the yeast fitness is at most 0.5.

Consider U19C U32C C60A C61A, for which the yeast fitness is 0.731.

In the case of U19C C29U C34A, the yeast fitness is at most 0.5.

Regarding U19G G38C A70U, the yeast fitness worked out at 0.501.

On to U19C C33G A36U G44A, for which the yeast fitness is at most 0.5.

Take U19G C29U G39C A42U G67A: the yeast fitness was 0.537.

U19C G50A C61U: the yeast fitness was at most 0.5.

U19G C31A G39C C62G G68A: the yeast fitness was at most 0.5.

U19C C31U G58A: the yeast fitness turned out to be 0.715.

Consider U19G C49U C60A C66G, for which the yeast fitness was at most 0.5.

Consider U19C C66U A69C, for which the yeast fitness was found to be 0.685.

Regarding A20C A36C, the yeast fitness is at most 0.5.

Take A20C A36U: the yeast fitness was 0.635.

Turning to U19G U28C A37G C66U A69U, the yeast fitness came to 0.524.

As to U19G C29U A40C, the yeast fitness amounted to 0.52.

With A20C A36G A45U A65G, the yeast fitness stood at 0.614.

On to U19G A43U C61G, for which the yeast fitness amounted to 0.559.

Regarding U19C C31U G56A G67A, the yeast fitness is 0.601.

With U19G A37G A57G A70U, the yeast fitness is at most 0.5.

For U19C C24G A37U U47A, the yeast fitness is 0.524.

As for U19G U59A A69U, the yeast fitness was at most 0.5.

As for A20C A42C, the yeast fitness was found to be 0.603.

On to A20C A21C C30G G39C A42G, for which the yeast fitness was 0.631.

U19G C22U C31U A40U A69U: the yeast fitness turned out to be 0.569.

As for U19C C24U C55U A57C, the yeast fitness was at most 0.5.

For U19C C24G A37U G56A A65C, the yeast fitness is at most 0.5.

As for U19G G58A C66U, the yeast fitness stood at 0.857.

Consider A20C A40U G48A C61A G68A, for which the yeast fitness was at most 0.5.

As for U19C C29G C31A, the yeast fitness is at most 0.5.

For the variant U19C C31G C49U, the yeast fitness was determined as 0.736.

For U19G A20U C30U G48A, the yeast fitness was determined as 0.577.

As for U19C C29G U47A, the yeast fitness is at most 0.5.

As for U19C C24U A69C, the yeast fitness stood at 0.789.

Consider U19C C31U C33G G41A C55U C61A, for which the yeast fitness is at most 0.5.

U19C C27G C31G G39C A57C: the yeast fitness was at most 0.5.

For U19C C22U C55A C66U, the yeast fitness was at most 0.5.

As for A20C A36C A45C, the yeast fitness stood at 0.592.

Regarding A20C A21U C27G A42U, the yeast fitness is at most 0.5.

Turning to A20C C22G C33A U59C, the yeast fitness is at most 0.5.

On to U19C G25C A37G, for which the yeast fitness amounted to 0.6.

Consider U19C C24G A37U U47A A57G, for which the yeast fitness is at most 0.5.

Turning to U19C G41C A70U, the yeast fitness amounted to 0.671.

A20C A69C: the yeast fitness was found to be 1.13.

For the variant A20C A69G, the yeast fitness worked out at 1.01.

Consider U19C C27U C46A C62G A69U, for which the yeast fitness is at most 0.5.

Consider U19C C34U C49A G56C C62A A65C, for which the yeast fitness was at most 0.5.

Turning to U19C G48A, the yeast fitness was 1.04.

As to U19C C27U C33G C34G G44A G50A G52A, the yeast fitness was at most 0.5.

With U19G C66A, the yeast fitness amounted to 0.53.

On to U19G C66U, for which the yeast fitness was 0.831.

Consider U19G A36C, for which the yeast fitness amounted to 0.529.

In the case of U19G C29A U54A, the yeast fitness was at most 0.5.
